Compound activity from PubChem.
This is a sample that favours compounds with a hit; in the whole collection about 1.5% have one here.
Tb hexokinase = Trypanosoma brucei hexokinase 1 inhibitors, primary screen, biochemical, G6PDH-coupled NADH absorbance, MLSCN library; hexokinase 1 [Trypanosoma brucei]; recombinant TbHK1, G6PDH-coupled NADH A340; inhibition, % at 10 µM; 0.11% of 220,000 active; AID 1430, 2008;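 active means inhibition of 50% or more in the single-dose primary screen; inactive means inhibition below 50%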
S1P4 antag = S1P4 receptor antagonists, primary screen, cell-based; Sphingosine 1-phosphate receptor 4 (Homo sapiens), O95977; S1P4-expressing cells, antagonist mode, reporter read-out; inhibition, % at 4.98 µM; 0.26% of 220,000 active; AID 1510, 2009; in the data active means inhibition above about 29%
Target sequence (O95977 whole entry, looked up): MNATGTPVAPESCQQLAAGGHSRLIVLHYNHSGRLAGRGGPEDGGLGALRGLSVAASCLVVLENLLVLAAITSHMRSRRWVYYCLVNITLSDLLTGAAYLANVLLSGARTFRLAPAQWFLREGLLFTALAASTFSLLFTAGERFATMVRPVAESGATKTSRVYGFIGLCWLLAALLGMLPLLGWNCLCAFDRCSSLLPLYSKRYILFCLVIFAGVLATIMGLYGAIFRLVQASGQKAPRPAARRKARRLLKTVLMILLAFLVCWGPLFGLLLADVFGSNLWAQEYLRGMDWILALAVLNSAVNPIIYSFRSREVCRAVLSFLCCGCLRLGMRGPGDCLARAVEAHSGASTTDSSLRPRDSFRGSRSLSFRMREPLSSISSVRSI
Dynein transport = inhibitors of GR-EGFP nuclear translocation, primary screen, dynein cargo transport inhibitor project, imaging, high-content, 3617.4 mouse cells; AID 1381, 2008; test concentration mostly 20 µM; stimulated with dexamethasone, 1 µM; hits give low values; 0.47% of 220,000 active; z-score, hits read low;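 active means plate z-score of nuclear minus cytoplasmic receptor signal below a set negative limit, without overly bright fluorescence or cell loss, cut at about -3.5 in these data, passing the limit was not always enough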;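 further: z-score of nuclear minus cytoplasmic ring GR-EGFP intensity difference per well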
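medium = tetracycline-free induction medium containing charcoal-stripped FBS | also added = 1.0 µM final dexamethasone stimulus | schedule = 48 h induction, 1 h compound, 30 min dex at 37 °C | technique = fixed, Hoechst-stained cells imaged at 10x for EGFP | measure = GR-EGFP nuclear translocation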
L929 necroptosis = inhibitors of zVAD-triggered necroptosis, primary screen, L929 cells. L929 zVAD necroptosis rescue, ATP luminescence, 24 h; with zVAD 60 µM. viability rescue, % at 10 µM. 0.38% of 220,000 active. AID 1377, 2008;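 active means activation, scaled between plate controls, above about 75%, limit read from the data; inactive means activation under that limit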
S1P4 agonist = S1P4 receptor agonists, primary screen, cell-based | 0.35% of 220,000 active | activation, % at 4.98 µM | Sphingosine 1-phosphate receptor 4 (Homo sapiens), O95977 | AID 1509, 2009 | S1P4-expressing cell line, agonist reporter assay; in the data active means activation above about 11%
TNF death inh = inhibitors of TNF-alpha triggered necroptosis, primary screen, cell-based, Jurkat FADD-/-, single concentration | Jurkat FADD-/- TNF necroptosis rescue, ATP luminescence, 24 h; 0 = TNF only, 100 = no-TNF cells | activation (protection from cell death), % at 10 µM | 0.068% of 220,000 active | AID 463075, 2010;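 active means activation, meaning protection from cell death, of at least 50% relative to plate controls; inactive means activation below 50%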;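 further: necroptosis triggered by 40 ng/mL TNF-alpha added together with compound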
zVAD necrop conf = inhibitors of zVAD-triggered necroptosis in L929, confirmation, L929 cells, duplicate runs. shares compounds with L929 necroptosis. L929 zVAD-induced necroptosis rescue, ATP luminescence, 24 h. activation (protection from necroptosis), % at 10 µM. 16% of 760 active;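 active means mean protection from necroptosis of at least 50% over duplicate tests; inactive means mean protection below 50%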
Numbers stand for hits; - = inactive; . = no result shown.

SMILES	Tb hexokinase	S1P4 antag	Dynein transport	L929 necroptosis	S1P4 agonist	TNF death inh	zVAD necrop conf
O=C(NCCN1CCCC1)c1ccc2c(=O)n(CCc3ccccc3)c(=O)[nH]c2c1	-	-	-	91.0	-	-	-
Brc1ccc(/C=N/Nc2ccccn2)cc1	-	-	-	78	-	-	-
COCCn1nnnc1C(c1cccs1)N1CCN2CCCC2C1 (configuration not stated)	-	-	-	-	-	-	.
COC(CNC(=O)c1ccc2c(c1)ncn2-c1ccc(F)c(F)c1)OC	-	-	-	77.0	-	-	-
O=C(O)c1cccc2c(/C=N/Nc3ccccn3)c[nH]c12	-	-	-	84	-	-	-
COc1ccc(CC(=O)Nc2ccc(C(=O)Nc3nccs3)cc2)cc1OC	-	-	-	83	-	-	63
NS(=O)(=O)c1cccc(NC(=O)Nc2ccc(Cl)cc2)c1	-	-	-	75.1	-	-	-
CC(/C=N/N1CCN(c2ccccc2)CC1)=C\c1ccccc1	-	-	-	-	-	-	.
O=C(Nc1ccc(Cl)cc1)N1N=CCC1c1ccccc1 (configuration not stated)	-	-	-	79.3	-	92.1	-
COc1ccc(NC(=O)Nc2ccc(Br)cn2)cc1	-	-	-	79.3	-	-	-
CCOC(=O)c1c(-c2ccccc2Cl)csc1NC(=O)CSc1nc(C)cc(=O)[nH]1	-	-	-	-	-	-	.
COc1ccc(/C=N/Nc2ccccn2)cc1O	-	-	-	90	-	60	64
COc1ccc(C(=O)OCC(=O)NC(=O)NC(C)C)cc1OC	-	-	-	77	-	-	-
Cc1nn(-c2ccccc2)c(C)c1-c1cc(C(=O)N/N=C/c2cccnc2)[nH]n1	-	-	-	75.4	-	-	-
Cc1ccccc1NC(=O)CSc1nc2cc3c(cc2cc1C)CCC3	-	-	-	-	-	-	.
COc1ccc(/C=N/Nc2cc(OC)ncn2)cc1	-	-	-	78	-	-	-
Cc1ccccc1OCC(=O)Nc1ccc(Cc2ccncc2)cc1	-	-	-	78.6	-	-	-
Cc1ccc(OCc2nc(-c3ccccc3)no2)c(C)c1	-	-	-	-	-	-	.
Cc1ccc(C(=O)Nc2nccs2)cc1	-	-	-	86	-	-	-
Clc1ccc(/C=N/Nc2ccccn2)cc1	-	-	-	81	-	-	-
Cc1ccc(NC(=O)c2ccccc2)cc1	-	-	-	-	-	-	.
CN(C)c1ccnc(NCc2ccccc2)c1C#N	-	-	-	-	-	-	.
CN(C)S(=O)(=O)c1ccc(Cl)c(NC(=O)CSc2nnnn2-c2ccc(O)cc2)c1	-	-	-	86.0	-	-	88.1
CC(=O)Nc1ccc(S(=O)(=O)NC(C)C(=O)NCCc2ccc(F)cc2)cc1 (configuration not stated)	-	-	-	-	-	-	.
S=c1[nH]nc(-c2ccco2)n1/N=C/C(Cl)=C/c1ccccc1	-	-	-	77	-	-	-
SMILES	Tb hexokinase	S1P4 antag	Dynein transport	L929 necroptosis	S1P4 agonist	TNF death inh	zVAD necrop conf
Fc1ccc(/C=N/Nc2ccccn2)cc1	-	-	-	-	-	-	.
CN(C)S(=O)(=O)c1ccc(NC(=O)c2ccc([N+](=O)[O-])cc2)cc1	-	-	-	-	-	-	.
CCN(Cc1ccccc1)C(=O)CS(=O)(=O)c1ccccc1	-	-	-	-	-	-	.
CCC(=O)Nc1ccc2c(c1)ncn2-c1ccc(OC)cc1	-	-	-	81	-	-	-
O=C(NC(Cc1c[nH]c2ccccc12)C(=O)O)c1ccco1 (configuration not stated)	-	-	-	-	-	-	.
O=C(O)c1ccccc1C(=O)Nc1ccc(Br)c(C(F)(F)F)c1	-	-	-	-	-	-	.
O=[N+]([O-])/C(C=Nc1ccccc1O)=C\Nc1ccccc1O	-	-	-	87.5	-	-	-
COc1ccc(OC)c(NC(=O)COC(=O)CSc2ccc(Cl)cc2)c1	-	-	-	.	-	-	.
CCOC(=O)c1c(NC(=O)N/N=C/c2ccccc2OCC)sc(C(C)=O)c1C	-	-	-	-	-	-	.
Cc1nc2c(nnn2Cc2ccccc2)c(=O)[nH]1	-	-	-	-	-	-	.
COC(=O)c1ccc(/C=N/NC(=O)C(=O)NCC2CCCO2)cc1 (configuration not stated)	-	-	-	-	-	-	.
CSc1nnc(C)c(/C=C/Nc2ccc(F)cc2)n1	-	-	-	-	-	-	.
COc1cccc(/C=N/Nc2nnc(C)n2N)c1OCc1ccccc1Cl	-	-	-	-	-	-	.
COC(=O)c1ccc(NC(=O)Nc2ccc(OC)c(OC)c2)cc1	-	-	-	82.5	-	-	-
O=C(Cc1ccc(F)cc1)Nc1cccc(-c2ccc3nncn3n2)c1	-	-	-	89	-	-	-
Cc1ccc(/C=C/C(=O)Nc2nc3ccccc3[nH]2)cc1	-	-	-	-	-	-	.
Cn1ncc(C(=O)Nc2ccc(OC(F)(F)F)cc2)c1-n1cccc1	-	-	-	-	-	-	.
CCN1C=C(C(=O)OC)C(c2cccc(C)c2)C(C(=O)OC)=C1	-	-	-	-	-	-	.
COc1ccccc1Nc1nc(-c2ccccc2O)nc2ccccc12	-	-	-	75.9	-	-	-
Nc1ccc(C(=O)Nc2nccs2)cc1	-	-	-	81	-	-	-
Cc1ccc(Nc2nc(-c3ccc(O)c(O)c3)cs2)nc1	-	-	-	79.1	-	-	-
Cc1ccc(NC(=O)Nc2ccc(Cl)cn2)cc1	-	-	-	83.5	-	-	-
Cc1ccc(NC(=O)Nc2ccc3c(c2)OCO3)nc1	-	-	-	76.6	-	-	-
CNc1ncc(C(=O)c2ccc(F)cc2)s1	-	-	-	85	-	-	-
O=C(Nc1c(F)cc(F)cc1Br)c1cc(-c2ccco2)on1	-	-	-	-	-	-	.
O=c1cc(-c2ccccc2Cl)oc2cc(O)cc(O)c12	-	-	-	-	-	-	.
O=C(Nc1nccs1)c1ccc(NC(=O)c2ccco2)cc1	-	-	-	84	-	-	-
O=C(Nc1ccccn1)C(=O)Nc1ccccn1	-	-	-	-	-	-	.
CCN(CC)Cc1cc2[nH]c3c4ccc(Cl)cc4ncc3c2cc1OC	-	-	-	80.9	-	-	73.1
CCn1c(SCc2ccc(C(=O)Nc3nccs3)cc2)nnc1-c1ccc(N)cc1	-	-	-	88	-	-	71
